For assay [1], the system named is Escherichia coli. The assay is described as follows: Antibacterial activity against Escherichia coli 1596 containing gyrA L83 and parC I80, G84 mutants assessed as increase in MIC by Etest relative to MIC for Escherichia coli 1608 containing gyrA mutant. It counts as functional. An outline of the steps:
(§1)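 Defined isogenic E. coli strains in a C600 background (parent 1609); mutations introduced by λ Red recombineering with temperature-sensitive pSIM5, overnight recovery after electroporation, plasmid cured at 37°C. Fluoroquinolone MICs were read by Etest per the manufacturer's instructions. MICs above the Etest limit were measured by broth macrodilution per CLSI guidelines. Results are expressed as fold change in MIC relative to the comparator strain.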

Assay [2] deals with Escherichia coli. The assay is described as follows: Antibacterial activity against Escherichia coli 1608 containing gyrA L83, Y87 mutants assessed as increase in MIC by Etest relative to MIC for wild type Escherichia coli 1609.
For assay [3], the system named is Escherichia coli. The assay is described as follows: Antibacterial activity against Escherichia coli SKM9 containing gyrA L83, Y87 and parC L80 mutants assessed as increase in MIC by Etest relative to MIC for Escherichia coli 1596 containing gyrA L83 and parC L80 mutants.
The subject of assay [4] is Escherichia coli. The assay is described as follows: Antibacterial activity against Escherichia coli SKM18 containing gyrA L83, Y87 and parC I80, G84 mutants assessed as increase in MIC by Etest relative to MIC for Escherichia coli SKM9 containing gyrA L83, Y87 and parC L80 mutants.
The test system of assay [5] is Escherichia coli. The assay is described as follows: Antibacterial activity against Escherichia coli 1596 containing parC K84 mutant assessed as decrease in MIC by Etest relative to MIC for Escherichia coli 1608 containing gyrA mutant. It counts as functional. An outline of the steps: as §1
For assay [6], the system named is Escherichia coli. The assay is described as follows: Antibacterial activity against Escherichia coli 1608 containing gyrA L83 mutant assessed as increase in MIC by Etest relative to MIC for wild type Escherichia coli 1609. The assay is classed as functional. An outline of the steps:
as §1

Structures are written as SMILES.

Turning to `C[C@H]1COc2c(N3CCN(C)CC3)c(F)cc3c(=O)c(C(=O)O)cn1c23.C[C@H]1COc2c(N3CCN(C)CC3)c(F)cc3c(=O)c(C(=O)O)cn1c23.O` [LEVOFLOXACIN], the values for the Ratio in assay [1], in assay [2] and in assay [3] were 1, 5 and 9, respectively.

`COc1c(N2CCNC(C)C2)c(F)cc2c(=O)c(C(=O)O)cn(C3CC3)c12` (configuration not stated) [GATIFLOXACIN]: the Ratio in assay [1] was 1; in assay [2] it was 5; in assay [3] it was 9; in assay [4], 2.

Consider `C[C@@H]1CN(c2c(F)c(N)c3c(=O)c(C(=O)O)cn(C4CC4)c3c2F)C[C@H](C)N1` [SPARFLOXACIN], for which the MIC in assay [5] is 0.008 µg/mL.

For `Cc1c(F)c(N2CCNC(C)C2)cc2c1c(=O)c(C(=O)O)cn2C1CC1` (configuration not stated) [GREPAFLOXACIN], the MIC in assay [5] worked out at 0.014 µg/mL.

On to `CCn1cc(C(=O)O)c(=O)c2cc(F)c(N3CCNCC3)cc21` [NORFLOXACIN], for which the Ratio was 5 in assay [1], 5 in assay [2] and 9 in assay [3].

As for `CO/N=C1\CN(c2nc3c(cc2F)c(=O)c(C(=O)O)cn3C2CC2)CC1CN` (configuration not stated) [GEMIFLOXACIN], the values for the Ratio in assay [1], in assay [2] and in assay [3] were 1, 5 and 9, respectively. Moreover, the MIC in assay [5] is 0.007 µg/mL.

Turning to `COc1c(N2C[C@@H]3CCCN[C@@H]3C2)c(F)cc2c(=O)c(C(=O)O)cn(C3CC3)c12` [MOXIFLOXACIN], the Ratio in assay [1] is on record as 1; in assay [6] it was 1; in assay [2], 5; in assay [3] it was 9; in assay [4], 10. Also, the MIC in assay [5] came to 0.028 µg/mL.

By MIC is commonly meant the smallest concentration in the dilution series that meets the test's criterion for growth inhibition.

The values are drawn from ChEMBL document CHEMBL1152985, “Contributions of the combined effects of topoisomerase mutations toward fluoroquinolone resistance in Escherichia coli” (2007).
